# Bioassay records (PubChem)
# Hits are enriched below; roughly 2.6% of the tested compounds scored in any of these assays.
# GRK2 inh – inhibitors of human GRK2 displacing RNA aptamer; P25098; bead flow cytometry, FAM-aptamer displacement from GRK2; inhibition of aptamer binding, % at 10 µM; 0.59% of 330,000 active;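 active = inhibition of aptamer binding above 40%, roughly 3 SD of noise, on plates passing a quality check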;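 also: median bead fluorescence of bound FAM aptamer so fluorescent compounds give negative values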
# Target sequence (P25098 whole entry, looked up): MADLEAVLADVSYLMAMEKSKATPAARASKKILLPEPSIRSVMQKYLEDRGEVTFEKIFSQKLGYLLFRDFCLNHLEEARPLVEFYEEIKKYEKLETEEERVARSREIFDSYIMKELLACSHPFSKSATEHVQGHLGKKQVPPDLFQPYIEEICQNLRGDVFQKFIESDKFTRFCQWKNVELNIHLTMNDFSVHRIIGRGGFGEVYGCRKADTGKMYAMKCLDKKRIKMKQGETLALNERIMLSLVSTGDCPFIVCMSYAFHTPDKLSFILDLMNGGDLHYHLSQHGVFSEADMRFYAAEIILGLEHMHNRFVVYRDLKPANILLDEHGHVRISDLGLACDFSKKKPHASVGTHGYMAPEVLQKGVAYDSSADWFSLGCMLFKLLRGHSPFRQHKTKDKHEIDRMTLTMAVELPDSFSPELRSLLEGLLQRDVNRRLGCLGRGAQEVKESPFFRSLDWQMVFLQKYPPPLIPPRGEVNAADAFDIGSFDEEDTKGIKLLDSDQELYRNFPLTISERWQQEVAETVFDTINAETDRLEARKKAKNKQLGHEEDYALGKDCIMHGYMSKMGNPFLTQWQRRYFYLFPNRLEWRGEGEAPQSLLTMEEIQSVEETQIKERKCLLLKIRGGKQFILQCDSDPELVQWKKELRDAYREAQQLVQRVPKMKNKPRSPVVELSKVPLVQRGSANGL
# Rin1-Abl PPI inh – human Rin1-Abl interaction inhibition | P00519+Q13671 | TR-FRET Rin1/Abl binding, biochemical | inhibition, % at 7.35 µM | 0.4% of 360,000 active | AID 588664; in the data active = inhibition above about 5%, passing the limit was not always enough
# Rce1 inhib – yeast Ras-converting enzyme inhibition; Q03530; yeast membranes, quenched prenylated peptide cleavage fluorescence; calls only; 0.27% of 290,000 active; AID 2563;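 active = fall in fluorescence gain of 50% or more versus controls, with final raw signal at or below 3038400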;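 also: plate controls were neutral control wells for no effect and wells lacking membranes for full effect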
# SKN-1 inh – C. elegans SKN-1 inhibition; C. elegans VP596 Pgst-4::GFP/RFP ratio, acrylamide-induced, 24 h; inhibition, % at 21.8 µM; 0.49% of 360,000 active;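 active = interference check ratio from 0.5 to 1.5 plus GFP to RFP signal ratio inhibition reaching or exceeding a fixed threshold, cut at about 30% in these data, passing the limit was not always enough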
# T cell modulator – T cell immune modulation candidate; AID 2052; response (vesicle binding), % at 7 µM; 0.068% of 330,000 active; 2C CD8+ T cell-vesicle binding, flow cytometry; stronger effect = lower value;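 active = response, share of CD8 T cells binding vesicles, and their 90th percentile fluorescence all below set limits, cut at about 80% in these data, passing the limit was not always enough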;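 also: values below 100% mean blocked vesicle binding to the CD8+ T cells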
#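 Test system: purified 2C TCR transgenic mouse naive CD8+ T cells. Probe or stimulus: QL9-peptide-loaded Drosophila micro-vesicles bearing Ld, ICAM-1 and B7-1. Incubation: binding step 1.5 h, 37 °C, antibody labelling 20 min, ice. Measured by: flow cytometry of vesicle-bound cells.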
# Myeloid diff MLP – compounds promoting myeloid differentiation; AID 624256; calls only at 10 µM; 1% of 360,000 active; ER-HoxA9 myeloid progenitors, lysozyme-GFP differentiation, flow cytometry;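 active = normalized GFP-positive differentiation at or above the plate's own cutoff, the solvent-only control mean plus 3 SD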;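 also: cells exposed to compound for four days before flow analysis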
# * hit, by the source's call; i = inactive; / = not tested or not shown; + = active, no number.
SMILES,GRK2 inh,Rin1-Abl PPI inh,Rce1 inhib,SKN-1 inh,T cell modulator,Myeloid diff MLP
COc1ccc(N2C(=O)C(=O)/C(=C(/O)c3ccc(C)cc3)C2c2cccnc2)cc1 (centres undefined),0,-2,i,9,154,+
CCCCCCCCNC1=CC(=O)CC(C)(C)C1,3,1,i,-6,188,i
Oc1ccc(N=Nc2ccc3ccccc3c2)cc1,/,-2,i,46*,258,i
COc1ccc(C(=O)Nc2ccccc2C(=O)N/N=C/c2ccccn2)cc1OC,6,-2,i,-4,507,+
CSC1=NC(C)N2C(SC)=NC(C)N12 (centres undefined),1,1,i,2,830,i
CCC(=O)c1cn(/C(=C\C(=O)OC(C)(C)C)CCC(OC)OC)cc1CC,0,5,i,-1,812,+
CN(Cc1ccccc1)C(=S)NC(=O)c1cccs1,0,0,i,-3,611,i
Cc1cc(N/N=C/c2ccc(O)cc2)nc(NS(=O)(=O)c2ccccc2)n1,74*,-4,i,4,50,i
O=C(/C=C/c1cccc(F)c1)Nc1cc(S(=O)(=O)N2CCOCC2)ccc1N1CCCC1,0,-3,i,4,258,i
CCC(C(=O)Nc1ncn[nH]1)(C(F)(F)F)C(F)(F)F,4,5,/,-14,106,+
CC(C)CC(N)c1csc(Nc2ncccn2)n1 (centres undefined),/,0,/,-12,/,i
Cc1sc2nc(CSCC(=O)Nc3ccc(C(=O)N(C)C)cc3)[nH]c(=O)c2c1C,4,4,/,2,146,i
COc1ccc(-n2c(COc3ccccc3)nnc2SCC(N)=O)cc1,0,-3,i,-3,251,i
O=S(=O)(c1ccccc1)c1nc(-c2ccco2)oc1N1CCCCC1,4,2,+,-8,204,i
COC(=O)c1ccc(N)c(N=CC2=C(O)CC(C)(C)CC2=O)c1,1,3,i,8,283,+
Cc1ccc(S(=O)(=O)Nc2ccc3c(c2)C(=O)N([C@@H](C)CO)C[C@@H](C)[C@@H](CN(C)CC2CC2)OCCCC[C@@H](C)O3)cc1,/,2,/,6,/,i
Cc1cccc(C)c1NC(=O)Cn1nnc(-c2ccc(CN3CCC(C)CC3)cc2)n1,0,-1,i,-7,332,i
O=C(Sc1ccccc1)c1cccc(Cn2cc(C(F)(F)F)ccc2=O)c1,1,3,i,0,602,i
Cc1ccccc1N(C(=O)c1csnn1)C(C(=O)NC1CCCCC1)c1ccncc1 (centres undefined),1,1,i,4,310,+
CC(C)N1CCC(N2CCN(Cc3ccc(Oc4ncccn4)cc3)CC2CCO)CC1 (centres undefined),2,-2,i,8,163,i
CCCn1c(SCC(=O)c2c[nH]c3ccccc23)nnc1-c1ccncc1,17,0,i,9,0,+
COc1ccc(C2C3=C(CC(C)(C)CC3=O)Nc3n[nH]c(C)c32)cc1 (centres undefined),1,0,+,17,312,i
Fc1ccc(CSc2nnc(-c3ccco3)o2)cc1,0,3,i,71*,116,i
O=C(Nc1cccnc1)C1CCCN(c2ncnc3c2nc2n3CCCCC2)C1 (centres undefined),0,0,i,4,444,i
O=C1OC(Nc2ccc3c(c2)OCO3)c2ccccc21 (centres undefined),2,1,i,-8,127,+
SMILES,GRK2 inh,Rin1-Abl PPI inh,Rce1 inhib,SKN-1 inh,T cell modulator,Myeloid diff MLP
COc1cccc(OCCNC(=O)c2cc([N+](=O)[O-])cc([N+](=O)[O-])c2)c1,4,0,i,-5,285,+
FC(F)(F)c1cnc(Oc2ccccc2-c2nnco2)c(Cl)c1,58*,-5,i,11,163,i
Cc1ccn2c(Nc3ccc4c(c3)OCO4)c(-c3ccccn3)nc2c1,1,-6,i,15,86,i
COc1cc2c(cc1OC)C(C)=NC1(CCCCC1)C2,0,-2,+,20,262,i
CC1=C(C(=O)Nc2ccccc2C(=O)NC2CCC(C)CC2)SCCO1 (centres undefined),0,2,i,-1,845,+
CCn1c(SCC(N)=O)nc2sc3c(c2c1=O)CCCC3,0,0,i,-25,310,i
CC(C)Cn1c2nc3ccccc3nc2c2c(=O)n(CCN3CCOCC3)cnc21,0,-4,i,-17,334,+
Cc1ccc(S(=O)(=O)N(C)c2ccc(C(=O)NCC(c3ccco3)N(C)C)cc2)cc1 (centres undefined),0,2,/,13,346,i
CCCCn1c(SCC(=O)NC2CCS(=O)(=O)C2)nc2ccccc2c1=O (centres undefined),0,0,i,-11,366,i
CCOC(=O)NC(=O)CSc1ccc(C)cc1C,0,-6,i,5,391,i
Cc1ccc2c(c1)c(C)cc[n+]2Cc1ccccc1,2,-7,i,0,179,+
C=CCN1C(=O)[C@@H]2Cc3c([nH]c4ccccc34)C(c3cc(OC)c(OC)c(OC)c3)N2C1=S (some centres undefined),0,2,i,-2,395,+
Cc1cc(/C=C2\SC(=S)N(Cc3ccco3)C2=O)c(C)n1-c1ccccc1,0,-2,i,2,272,+
COC(=O)c1c(C)[nH]c(C(=O)/C=C/c2ccccc2)c1C,1,1,i,5,273,+
CCCCCc1nc2c(C#N)c(-c3ccc(Cl)cc3)ccn2n1,2,2,i,-15,126,+
NC(CCC(=O)NC(CS)C(=O)NCC(=O)O)C(=O)O (centres undefined),/,0,/,-5,/,+
CCS(=O)(=O)N1N=C(c2cccc(NS(C)(=O)=O)c2)CC1c1ccc(C)cc1 (centres undefined),0,-4,i,66,463,+
CC1(C)CC(=O)C=C(c2n[nH]nc2C2=CCCCC2)C1,/,-1,/,-1,/,i
